Screening data (PubChem BioAssay)
Compounds with a hit are over-represented: about 2.5% of the library has one in this group of screens.
PAX8 inh HTS: inhibitors of PAX8-driven TPO luciferase reporter, primary screen, RMG-I cells, single concentration | SteadyGlo, 24 h | inhibition, % at 12.6 µM | AID 652154, 2013 | 1.2% of 360,000 active;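 active = mean replicate inhibition at least 60% with every replicate also reaching 60%; inconclusive = only one of the two criteria is met; inactive = mean below 60% and not all replicates reaching 60%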;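 also: luciferase light reporting Pax8 driven TPO promoter activity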
EWS-Fli block: EWS/Fli-driven NR0B1 reporter inhibitors, primary screen, A673 cells, NR0B1 luciferase, luminescence, MLPCN library; viability-normalised; inhibition, % at 12.6 µM; 0.67% of 350,000 active; AID 651661, 2012;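 active = mean inhibition of at least 50% after viability correction, with every replicate also passing that limit; inconclusive = mean reaches 50% but only one of two replicates passes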;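 also: firefly luciferase signal divided by Alamar Blue viability fluorescence both relative to DMSO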
FN deposition inh: inhibitors of fibronectin matrix deposition, primary screen, AH1F cells, Alexa488-fibronectin fluorescence, plate reader; 0.086% of 350,000 active; AH1F fibroblasts, overnight; AID 743247, 2014; inhibition, % at 12.6 µM;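 active = mean inhibition across replicates of 30% or more, regardless of how many single replicates reach that level; inconclusive = mean under 30% yet at least half of replicates reach 30%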
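Assay system: AH1F fibroblasts assembling fluorescent fibronectin matrix; Amount: 10000 AH1F cells per well; Buffer or medium: DMEM, 2% serum; Probe or stimulus: Alexa488-fibronectin, 24 nM final in well; Doses: single compound dose, delivered by pin transfer; Incubation: 1 h adhesion, overnight exposure; Measured by: fluorescence 485/525 nm; Read-out: fibronectin deposition inhibition.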
Env fusion inh: inhibitors of HIV-1 Env-driven cell-cell fusion, primary screen, HeLa-JRFL effector, CEM21 target cells, luciferase; 1.1% of 360,000 active; inhibition, % at 12.3 µM;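 active = mean replicate inhibition score of at least 50 and every replicate individually at or above 50; inconclusive = only one of the two criteria met; inactive = mean below 50 and not all replicates reaching 50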
AF4-AF9 inh: inhibitors of AF4 peptide binding to AF9, primary screen, biochemical, AlphaScreen, biotin-AF4 peptide, FLAG-AF9, single point | 0.47% of 350,000 active | inhibition, % at 10 µM | AID 651704, 2012;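 active = every replicate reaching a set inhibition limit, whatever the replicate mean, cut at about 25% in these data; inconclusive = mean inhibition reaches that limit but some replicates miss it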
Target sequence (P42568 whole entry, looked up): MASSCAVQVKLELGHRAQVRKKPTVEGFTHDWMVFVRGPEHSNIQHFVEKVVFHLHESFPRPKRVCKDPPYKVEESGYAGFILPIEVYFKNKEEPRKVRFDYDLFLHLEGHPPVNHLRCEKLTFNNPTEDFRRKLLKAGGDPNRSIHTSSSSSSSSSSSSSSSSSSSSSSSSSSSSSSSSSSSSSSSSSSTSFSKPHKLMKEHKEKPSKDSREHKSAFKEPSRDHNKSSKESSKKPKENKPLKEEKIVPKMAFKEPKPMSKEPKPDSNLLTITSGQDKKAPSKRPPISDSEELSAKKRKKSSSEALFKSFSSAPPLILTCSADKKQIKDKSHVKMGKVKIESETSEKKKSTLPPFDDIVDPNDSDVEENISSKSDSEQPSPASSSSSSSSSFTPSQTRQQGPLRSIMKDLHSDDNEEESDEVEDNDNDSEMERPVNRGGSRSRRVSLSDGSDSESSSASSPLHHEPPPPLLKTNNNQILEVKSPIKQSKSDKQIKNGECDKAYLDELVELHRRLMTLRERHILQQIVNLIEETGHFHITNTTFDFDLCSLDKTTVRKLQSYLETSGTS
N-glyco inh: increase of ERlucT glycosylation luciferase signal, primary screen, N-linked glycosylation inhibitor project, D54 ERlucT cells, luminescence, set 2; D54 ERlucT glycosylation luciferase reporter, 24 h; percent of 100 nM tunicamycin response; reporter increase, % at 12.5 µM; 0.23% of 360,000 active; AID 588692, 2011;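 active = mean luciferase reporter signal, scaled so untreated is 0 and the glycosylation-blocking control 100, at or above a set limit in every replicate; inconclusive = mean reaches the limit but not every replicate does; inactive = mean below the limit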;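 also: luciferase carries N-glycosylation sites so blocking glycosylation raises the light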
Hits are given with their value; 0 = inactive; ? = inconclusive; - = no result shown; [ ] = remark or other dose.

SMILES | PAX8 inh HTS | EWS-Fli block | FN deposition inh | Env fusion inh | AF4-AF9 inh | N-glyco inh
O=C(C[C@H]1C[C@@H]2c3cc(NC(=O)Nc4ccc(C(F)(F)F)cc4)ccc3O[C@@H]2[C@@H](CO)O1)NCc1ccc2c(c1)OCO2 | 65 | 0 | 0 | 0 | 0 | -
O=C(C[C@H]1CC[C@H]2[C@@H](COC[C@H](O)CN2Cc2nccs2)O1)NCc1ccc(-c2ccccc2)cc1 | 0 | 0 | 0 | - | 0 | -
COc1ccc(S(=O)(=O)Nc2ccc3c(c2)CC(=O)N([C@H](C)CO)C[C@H](C)[C@H](CN(C)S(=O)(=O)c2ccccc2)O3)cc1 | 0 | 0 | - | 83.6[16.7 µM] | - | -
COc1ccc(S(=O)(=O)Nc2ccc3c(c2)CC(=O)N([C@H](C)CO)C[C@H](C)[C@H](CN(C)S(=O)(=O)c2ccc(Cl)cc2)O3)cc1 | 0 | 0 | - | 72.8[16.7 µM] | 0 | -
COc1ccccc1S(=O)(=O)N[C@H]1CC[C@@H](CC(=O)NCc2cc(F)cc(F)c2)O[C@@H]1CO | 0 | - | - | - | 0 | -
COc1ccc2sc(N(CCCN(C)C)C(=O)c3ccc(S(=O)(=O)N4CCc5ccccc5C4)cc3)nc2c1 | - | 0 | 0 | 102.4 | 0 | 0
C(=N\Nc1nc(Nc2ccccc2)nc(N2CCOCC2)n1)/c1c[nH]c2ccccc12 | - | - | 0 | 70 | - | -
COc1ccc(-c2ccc(C(=O)C3CC3)cc2)cc1 | 0 | 0 | 0 | 0 | 0 | 0
Clc1ccc(-c2nc(-c3ccncc3)no2)c(Cl)c1 | 0 | 0 | 0 | 0 | 0 | 0
COC1=C(Nc2ccc(C)cc2)C(=O)c2ccccc2C1=O | 0 | 0 | 0 | - | 37 | 0
O=C(Nc1ccc(N2CCN(C(=O)c3ccc(Cl)cc3)CC2)cc1)c1ccc2c(c1)OCCO2 | - | - | 0 | 86 | - | 0
c1ccc(Nc2nc(NCc3ccco3)c3ccccc3n2)cc1 | 67.0 | 0 | 0 | 0 | - | 0
COc1cccc2sc(Nc3nc(-c4ccncc4)cs3)nc12 | 0 | 63 | 0 | 0 | 0 | 0
O=C(NC(Nc1nc2ccc([N+](=O)[O-])cc2s1)(C(F)(F)F)C(F)(F)F)c1ccccc1Cl | 101.5 | 0 | 0 | 0 | 0 | 0
C[C@H](CO)N1C[C@H](C)[C@@H](CN(C)S(=O)(=O)c2cccs2)OCCCC[C@H](C)Oc2ccc(NS(=O)(=O)c3ccc(Cl)cc3)cc2C1=O | 99.6 | 0 | 0 | 0 | 0 | -
COc1ccc(NS(=O)(=O)c2ccc3c(c2)CCO3)cc1 | 0 | 0 | 0 | 0 | 0 | 0
C[C@@H]1CN([C@@H](C)CO)C(=O)c2cc(NC(=O)Nc3ccc(C(F)(F)F)cc3)ccc2O[C@@H](C)CCCCO[C@H]1CN(C)S(=O)(=O)c1ccccc1 | 0 | 0 | 0 | 0 | 0 | -
C[C@@H](O)C#Cc1ccc2c(c1)O[C@@H](CN(C)Cc1ccccn1)[C@@H](C)CN([C@@H](C)CO)S2(=O)=O | - | 0 | - | 0 | 0 | -
O=C1[C@H](Cc2ccccc2)NCCCC[C@H](c2ccc(Cl)cc2)N1Cc1ccccc1 | 0 | 0 | 0 | 86 | 0 | 0
CC(C)COc1ccc(-c2nn(-c3ccccc3)cc2C(=O)Nc2nccs2)cc1 | 0 | - | 0 | 72 | - | 0
COC(=O)Cn1cnc2c(nnn2-c2ccc(F)cc2)c1=O | 0 | 0 | 0 | 0 | 0 | 0
Nc1ccc(S(=O)(=O)Nc2cnc3c(Cl)cccc3n2)cc1 | 80 | 0 | 0 | - | 0 | 0
C[C@@H]1CN([C@H](C)CO)S(=O)(=O)c2ccc(C#CC3(O)CCCC3)cc2O[C@H]1CN(C)C(=O)Nc1ccccc1 | - | 0 | 0 | 0 | 0 | -
CNc1nc(C(=O)O)nc(N2CCOCC2)n1 | - | 0 | - | - | 0 | 0
COc1ccc(C)cc1NS(=O)(=O)c1ccc(-c2cnc(C3CC3)o2)cc1 | 98.9 | 0 | 0 | 0 | 0 | 0
SMILES | PAX8 inh HTS | EWS-Fli block | FN deposition inh | Env fusion inh | AF4-AF9 inh | N-glyco inh
CCCCCc1cc(=O)oc2c(C(CCN3CCCCC3)c3cc(OC)c(OC)c(OC)c3)c(OC)cc(OC)c12 (stereo not drawn) | 79 | ? | 0 | 0 | ? | 0
COc1ccc(-c2ccc3c(c2)[C@@H]2[C@@H](CCN2C(=O)C2CCCCC2)[C@H](CO)N3C)cc1 | 93 | 0 | 0 | - | 0 | -
CNC[C@@H]1Oc2c(NC(=O)Nc3ccccc3)cccc2C(=O)N([C@@H](C)CO)C[C@H]1C | 0 | 0 | 0 | 0 | 0 | 0
C[C@@H]1CCCCO[C@H](CN(C)S(=O)(=O)c2cccs2)[C@@H](C)CN([C@@H](C)CO)C(=O)c2cc(NS(=O)(=O)c3ccc(Cl)cc3)ccc2O1 | 68.4 | 0 | 0 | 0 | 0 | -
CCOc1ccc(C(=O)NCC(=O)OCc2c(C)noc2C)cc1OCC | 0 | 0 | - | 0 | 0 | 0
O=C(C[C@H]1C[C@H]2c3cc(NC(=O)Nc4ccc(C(F)(F)F)cc4)ccc3O[C@H]2[C@@H](CO)O1)NCc1ccc(Cl)cc1 | 0 | 0 | - | 0 | 0 | -
CN1C(=O)c2cc(NC(=O)c3cncs3)ccc2OC[C@H]2O[C@@H](CC(=O)NCC3CC3)CC[C@@H]21 | - | - | 0 | - | - | -
Cc1ccc(-c2nnn(CC(=O)N(CC3CCCO3)C(C(=O)NC3CCCCC3)c3ccc(F)cc3)n2)o1 (stereo not drawn) | - | - | 0 | 116 | - | 0
COc1ccc(N=N/C(=C\O)C(=O)c2cccs2)cc1 | 0 | 0 | - | 0 | 0 | 0
O=C(C[C@@H]1C[C@H]2c3cc(NC(=O)c4ccc5c(c4)OCO5)ccc3O[C@H]2[C@@H](CO)O1)NC1CCCCC1 | 0 | 0 | - | 0 | 0 | -
COc1ccc(CCC(=O)Nc2cccc(S(=O)(=O)N3CCCCCC3)c2)cc1OC | 0 | 0 | 0 | - | 0 | 0
Cc1ccc2c(c1)C(=O)N1[C@H]3c4ccccc4OC[C@@H]3[C@H](c3ccccc3)[C@]1(C)C(=O)N2 | - | - | - | - | - | 31
CCOc1ccccc1C(=O)NC(C(=O)OCC(=O)NNC(=O)c1cccs1)C(C)C (stereo not drawn) | 0 | 0 | - | 0 | 0 | 0
Cc1ccc(-c2nc(-c3ccncc3)no2)c(Cl)c1 | 0 | 55.6 | 0 | 0 | 0 | 0
COc1ccc(C(=O)/C=C2\Sc3ccccc3N2C)cc1 | 0 | 0 | 0 | 0 | 0 | 0
O=C(Nc1ccccc1)N1C[C@H]2[C@@H](c3ccccc31)[C@@H](CO)N2Cc1ccccc1Cl | 0 | 0 | - | - | 0 | -
N#Cc1cccc(-c2ccc3c(c2)[C@H]2[C@H](CCN2Cc2ccncc2)[C@@H](CO)N3)c1 | - | - | 0 | - | 0 | -
CN1C(=O)c2cc(NC(=O)c3cccc(F)c3)ccc2OC[C@H]2O[C@@H](CC(=O)NCC3CC3)CC[C@H]21 | 0 | 0 | 0 | - | 0 | -
COCC(=O)N1[C@@H]2c3ccc(/C=C/c4ccccc4)c(=O)n3C[C@H]1[C@H](CO)[C@H]2C(=O)N1CCCCC1 | 0 | 0 | - | - | 0 | -
COc1cccc(-c2ccc3c(c2)[C@H]2[C@H](CCN2C(=O)C2CCCCC2)[C@H](CO)N3)c1 | - | 0 | 0 | - | 0 | -
CSc1ccc2c(c1)N(CCC1CCCCN1C)c1ccccc1S2 (stereo not drawn) | 0 | 0 | 0 | 0 | 38.5 | 0
C[C@H]1CCCCO[C@H](CN(C)S(=O)(=O)c2cn(C)cn2)[C@@H](C)CN([C@@H](C)CO)C(=O)c2cc(NC(=O)Nc3ccc4c(c3)OCO4)ccc2O1 | - | 0 | - | 0 | 0 | -
COc1ccc(C(=O)c2sc(Nc3ccccc3)nc2N)cc1 | 0 | 0 | 0 | 0 | 0 | 0
C[C@H]1CN([C@@H](C)CO)C(=O)c2cc(-c3cncnc3)cnc2O[C@@H]1CN(C)C(=O)Nc1ccc2c(c1)OCO2 | - | 0 | - | 0 | 0 | -
